The values below come from PubChem BioAssay AID588791 (Southern Research Specialized Biocontainment Screening …, 2011).

Activity calls are given as the source filed them.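 The calls were made as follows: active = virus titer falling by more than one log, over tenfold fewer virus than untreated infected wells; inactive = the rest.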

The test system of this assay is HEp-2 cells, RSV plaque reduction, virus titer. Kind of assay: RSV yield reduction in HEp-2 cells – cell-based, set 5, orthogonal assay for RSV inhibitor project, late-stage follow-up (AID 588791). The note with it: stronger effect = lower value. Put shortly: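 Material: RSV Long-infected HEp-2 cells; Timing: 48 h compound treatment, 37 °C; Detection: plaque assay on HEp-2, neutral red staining.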

Take `CC(C)c1ccc(Cn2c(=O)n(Cc3ccc(C(=O)NCC4COC4)cc3)c(=O)c3cccnc32)cc1`: the log virus titer change is, setting by setting: (at 10 µM) -2.72; (titer change, at 2.5 µM) 0.155; (titer change, at 5 µM) -0.572.

As for `CC(C)c1ccc(Cn2c(=O)n(Cc3ccc(C(=O)NCC4COC4)cc3)c(=O)c3ccccc32)cc1`, the log virus titer change (at 10 µM) was -5.75; the log virus titer change (titer change, at 2.5 µM) is -3.06; the log virus titer change (titer change, at 5 µM) is -5.75.

For the molecule `CC(C)c1ccc(Cn2c(=O)n(Cc3ccc(C(=O)NCC4COC4)cc3)c(=O)c3ncccc32)cc1`, the log virus titer change (at 10 µM) was 0.144 (inactive); the log virus titer change (titer change, at 2.5 µM) is 0.21; the log virus titer change (titer change, at 5 µM) was 0.267.

As to `CC(C)(C)c1ccc(Cn2c(=O)n(Cc3ccc(C(=O)NCC4COC4)cc3)c(=O)c3ccccc32)cc1`, the log virus titer change was -3.4 (at 10 µM); 0.138 (titer change, at 2.5 µM); -1.13 (titer change, at 5 µM).
